Results published in paper PMC3689924 (Pharmacology, 2012).
Values joined by “and” are separate entries in the source; they are usually repeats but may differ in a detail not shown here. Equal values may be shown once. “Also recorded” adds a separate entry of the source. Read-outs that look alike come from different tables or passages of the source.

Key:
[1] = assay type: in vivo, human; conditions: for t½: terminal elimination
Procedure, shortened: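 Healthy males (n=5 per dose group). Vehicle stock of 20% ethanol/80% propylene glycol, diluted to 0.6 mg/ml in 5% dextrose, infused i.v. at 375 ml/h to target dose. Heparinised blood taken pre-dose, at 25/50/75% and end of infusion, then to 1440 min. Plasma methanol-precipitated, C18 HPLC-MS, calibration 0.005–5 μg/ml, LLOQ 5 ng/ml. Cmax observed; AUC0-n, Vss, CL, t½ calculated.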

[2] = assay type: in vitro ADME, human; conditions: for TQD concentration in plasma after storage: mean±SD of four determinations
Procedure, shortened: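 Plasma was spiked at 0.1, 0.5 and 2.0 μg/ml and split into 16 aliquots per level. Four aliquots were analysed by HPLC at once as the baseline. The rest were stored 24 h, 1 month or 3 months at RT, 4°C, −20°C or −80°C, then quantified. Results are given as mean of four determinations and percent of baseline; stability criterion was 95%.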

[3] = 4 mg/kg BW i.v. infusion, individual subjects 1-5
[4] = 6 mg/kg BW i.v. infusion, individual subjects 6-10
[5] = 8 mg/kg BW i.v. infusion, individual subjects 11-15

Structure (SMILES): COc1cc2c(cc1OC)CN(CCc1ccc(NC(=O)c3cc(OC)c(OC)cc3NC(=O)c3cnc4ccccc4c3)cc1)CC2 [TQD, tariquidar]
- CL [1, 3]: 11.29 L/h and 7.39 L/h and 9.22 L/h and 10.11 L/h
- Vss [1, 3]: 530 L and 571 L and 384 L and 445 L
- tmax [1, 3]: 1.38 h and 1.45 h and 1.55 h and 1.40 h
- t½ [1, 3]: 33 h and 55 h and 30 h and 31 h
- CL [1, 4]: 13.99 L/h and 15.15 L/h and 13.53 L/h and 11.35 L/h
- Vss [1, 4]: 645 L and 509 L and 680 L and 312 L and 559 L
- tmax [1, 4]: 2.45 h and 1.83 h and 2.23 h
- t½ [1, 4]: 34 h and 26 h and 33 h and 16 h and 35 h
- CL [1, 5]: 15.41 L/h and 16.21 L/h and 20.85 L/h and 22.15 L/h
- Vss [1, 5]: 521 L and 667 L and 380 L and 616 L
- tmax [1, 5]: 2.42 h and 2.28 h and 2.70 h and 2.26 h
- Cmax ([1]; 8 mg/kg BW i.v. infusion, individual subjects 11-15, plasma): 1.92 µg/mL and 1.05 µg/mL and 1.87 µg/mL and 1.66 µg/mL
- t½ [1, 5]: 21 h and 25 h and 30 h and 14 h
- concentration of possible metabolites in plasma samples ([1]; all plasma samples, 4-8 mg/kg i.v.): below the detection limit; also recorded: could not detect any metabolites
- dose dependency of plasma exposure AUC0-n ([1]; dose range from 2 to 8 mg/kg i.v.): largely increase linearly
- percent of baseline ([2]; 0.1 μg/ml, 4°C, 1 month): 7.2%
- TQD concentration in plasma after storage ([2]; 0.1 μg/ml, 4°C, 1 month): 0.007 ± 0.001 µg/mL
- percent of baseline ([2]; 0.1 μg/ml, 4°C, 3 months): 3.1%
- TQD concentration in plasma after storage ([2]; 0.1 μg/ml, 4°C, 3 months): 0.003 ± 0.000 µg/mL
- percent of baseline ([2]; 0.1 μg/ml, 4°C, 24 h): 99%
- TQD concentration in plasma after storage ([2]; 0.1 μg/ml, 4°C, 24 h): 0.099 ± 0.003 µg/mL
- percent of baseline ([2]; 0.1 μg/ml, RT, 1 month): 8.6%
- TQD concentration in plasma after storage ([2]; 0.1 μg/ml, RT, 1 month): 0.008 ± 0.000 µg/mL
- percent of baseline ([2]; 0.1 μg/ml, RT, 3 months): 3.0%
- TQD concentration in plasma after storage ([2]; 0.1 μg/ml, RT, 3 months): 0.003 ± 0.000 µg/mL
- percent of baseline ([2]; 0.1 μg/ml, RT, 24 h): 100%
- TQD concentration in plasma after storage ([2]; 0.1 μg/ml, RT, 24 h): 0.10 ± 0.004 µg/mL
- percent of baseline ([2]; 0.1 μg/ml, −20°C, 1 month): 73.9%
- TQD concentration in plasma after storage ([2]; 0.1 μg/ml, −20°C, 1 month): 0.073 ± 0.005 µg/mL
- percent of baseline ([2]; 0.1 μg/ml, −20°C, 3 months): 40.8%
- TQD concentration in plasma after storage ([2]; 0.1 μg/ml, −20°C, 3 months): 0.041 ± 0.004 µg/mL
- percent of baseline ([2]; 0.1 μg/ml, −20°C, 24 h): 100%
- TQD concentration in plasma after storage ([2]; 0.1 μg/ml, −20°C, 24 h): 0.10 ± 0.002 µg/mL
- percent of baseline ([2]; 0.1 μg/ml, −80°C, 1 month): 78.1%
- TQD concentration in plasma after storage ([2]; 0.1 μg/ml, −80°C, 1 month): 0.078 ± 0.006 µg/mL
- percent of baseline ([2]; 0.1 μg/ml, −80°C, 3 months): 69.1%
- TQD concentration in plasma after storage ([2]; 0.1 μg/ml, −80°C, 3 months): 0.069 ± 0.005 µg/mL
- percent of baseline ([2]; 0.1 μg/ml, −80°C, 24 h): 98%
- TQD concentration in plasma after storage ([2]; 0.1 μg/ml, −80°C, 24 h): 0.098 ± 0.003 µg/mL
- percent of baseline ([2]; 0.5 μg/ml, 4°C, 1 month): 11.2%
- TQD concentration in plasma after storage ([2]; 0.5 μg/ml, 4°C, 1 month): 0.056 ± 0.003 µg/mL
- percent of baseline ([2]; 0.5 μg/ml, 4°C, 3 months): 3.4%
- TQD concentration in plasma after storage ([2]; 0.5 μg/ml, 4°C, 3 months): 0.017 ± 0.001 µg/mL
- percent of baseline ([2]; 0.5 μg/ml, 4°C, 24 h): 102%
- TQD concentration in plasma after storage ([2]; 0.5 μg/ml, 4°C, 24 h): 0.51 ± 0.023 µg/mL
- percent of baseline ([2]; 0.5 μg/ml, RT, 3 months): 1.7%
- TQD concentration in plasma after storage ([2]; 0.5 μg/ml, RT, 3 months): 0.008 ± 0.001 µg/mL
- percent of baseline ([2]; 0.5 μg/ml, RT, 24 h): 98%
- TQD concentration in plasma after storage ([2]; 0.5 μg/ml, RT, 24 h): 0.49 ± 0.033 µg/mL
- percent of baseline ([2]; 0.5 μg/ml, −20°C, 1 month): 77.6%
- TQD concentration in plasma after storage ([2]; 0.5 μg/ml, −20°C, 1 month): 0.38 ± 0.021 µg/mL
